Experimental data gathered from unrelated publications.
Each line is one published result; the experiments were not run side by side.

SMILES | host | matrix | route | dose | setting | endpoint | result
COc1ccc([C@@H]2CN(C(=O)[C@@H](O)CO)C[C@@]2(C)[C@@H](C)O)cc1OC1CN(c2ccc(C)cn2)C1 | human | plasma | oral | 0.1 mg | single dose, healthy volunteers | AUC(0-inf) | 0.0591 µg·h/mL
CC(C)(NC(=O)O[C@@H]1CN2CCC1CC2)c1csc(-c2ccc(F)cc2)n1 | female CD-1 mouse | brain | intraperitoneal | 10 mg/kg | single dose | tissue/plasma ratio | 0.86
CN(C(=O)n1cnc(-c2ccc[n+]([O-])c2)c1)C1CCCCC1 | male cynomolgus monkey | plasma | oral | 0.3 mg/kg |  | Tmax | 2 h
CC(C)Oc1cccc(-c2cnc(N3CCC(C(N)=O)CC3)s2)c1 | male Swiss mouse | brain | oral | 30 mg/kg | single dose | tissue/plasma ratio | 0.29
CC(C)(O)c1ccccc1-c1ccc2[nH]c(/C=C/c3ccc(C(F)(F)F)cc3)nc2c1 | male human | plasma | oral | 10 mg | single dose, fasted | AUC(0-inf) | 2.11 µg·h/mL
CC(C)n1cc(C#N)c2cc(-n3cc(C(=O)O)cn3)ccc21 | human | plasma | oral | 400 mg | single dose, fasted, healthy volunteers | AUC(0-inf) | 92 µg·h/mL
CC(C)(C)c1ccc(O)c(CN(Cc2cc(C(C)(C)C)ccc2O)C2CCC(NC(N)=O)CC2)c1 (stereo not drawn) | male C57BL/6 mouse | brain | oral | 10 mg/kg | single dose | tissue/plasma ratio | 0.64
CCc1nc2c(C)cc(N3CCN(CC(=O)N4CC(O)C4)CC3)cn2c1N(C)c1nc(-c2ccc(F)cc2)c(C#N)s1 | human | plasma | oral | 150 mg | fed, healthy volunteers | AUC(0-inf) | 6.4 µg·h/mL
COc1cc(C(=O)NC2CCN(C)CC2)c(F)cc1Nc1ncc(C(F)(F)F)c(Oc2cccc3c2C(=O)N(C)C3)n1 | human | plasma | oral | 25 mg | multiple doses, once daily, steady state, patients | AUC | 5.1 µM·h
